This is an account of results in ChEMBL document CHEMBL5625173, “Antimycobacterial pyridine carboxamides: From design to in vivo activity” (Eur J Med Chem, 2023).

Data set [1] deals with Mycobacterium tuberculosis. Description: Antimycobacterial activity against Mycobacterium tuberculosis H37Rv by alamar blue staining based microplate analysis. In kind it is functional. The procedure, abridged:
(§1)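 Microplate Alamar Blue assay. MIC values read at pH 6.6 (neutral). One acidic-pH test at pH 5.6 is footnoted separately.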
In general terms: Resazurin is reduced to fluorescent resorufin, in cell work by metabolically active cells.

For data set [2], the system named is Mycobacterium tuberculosis. Put plainly: Antimycobacterial activity against Mycobacterium tuberculosis H37Ra by alamar blue staining based microplate analysis. In kind it is functional. The procedure, abridged:
as §1

The next data set relates to Mycobacterium kansasii. Description: Antimycobacterial activity against Mycobacterium kansasii by alamar blue staining based microplate analysis. Format: functional. The procedure, abridged:
(§2)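 Microplate Alamar Blue assay, one of six mycobacterial strains tested (Mtb H37Rv, Mtb H37Ra, M. kansasii, M. avium, M. smegmatis, M. aurum); value reported as MIC.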

The next data set has as its system Mycobacterium avium. Put plainly: Antimycobacterial activity against Mycobacterium avium by alamar blue staining based microplate analysis. Format: functional. In a few lines:
as §1

The test system of data set [3] is Mycolicibacterium smegmatis. Put plainly: Antimycobacterial activity against Mycobacterium smegmatis by alamar blue staining based microplate analysis. Format: functional. In a few lines: as §2
The subject of another data set is Mycolicibacterium aurum. Put plainly: Antimycobacterial activity against Mycobacterium aurum by alamar blue staining based microplate analysis. Format: functional. The procedure, abridged: as §2
Data set [4] can be described thus: Cytotoxicity against human HepG2 cells assessed as inhibition of cell viability. Format: toxicity, cell-based.

pIC50: −log10 of the molar value. In brackets after ≈: the same amount, converted by molar mass.

As a reminder, the MIC is the lowest concentration that inhibits growth of the organism. A low value points to a more susceptible organism. For orientation: pIC50 means the negative decadic logarithm of the IC50, by convention in mol/L. For the compound `O=C(Nc1cnccn1)c1ccc(C(F)(F)F)cn1`, the MIC in data set [1] is 50 µg/mL (≈ 186 µM); in data set [2] it was at least 500 µg/mL; in the data set with Mycobacterium kansasii, 6.25 µg/mL (≈ 23.3 µM); with Mycobacterium avium, over 100 µg/mL; in data set [3] it was at least 500 µg/mL; with Mycolicibacterium aurum it was at least 500 µg/mL. For the same compound, the pIC50 in data set [4] was under 3.84.
`COc1ccnc(C(=O)Nc2cncc(Cl)n2)c1`: the MIC was over 100 µg/mL in data set [1]; at least 500 µg/mL in data set [2]; over 100 µg/mL with Mycobacterium kansasii; over 100 µg/mL against Mycobacterium avium; at least 500 µg/mL in data set [3]; 250 µg/mL (≈ 945 µM) against Mycolicibacterium aurum. Moreover, the pIC50 in data set [4] was under 3.30.
Turning to `O=C(Nc1cncc(Cl)n1)c1ccc(Cl)nc1`, the MIC in data set [1] was 100 µg/mL (≈ 372 µM); in data set [2], at least 500 µg/mL; with Mycobacterium kansasii, over 100 µg/mL; with Mycobacterium avium, over 100 µg/mL; in data set [3], at least 500 µg/mL; against Mycolicibacterium aurum it was at least 500 µg/mL. Besides, in data set [4], the pIC50 is under 3.30.
For `O=C(O)c1ccc(NC(=O)c2cccc(C(F)(F)F)n2)cc1`, the MIC in data set [1] was 50 µg/mL (≈ 161 µM); in data set [2], 62.5 µg/mL (≈ 201 µM); in the data set with Mycobacterium kansasii, 50 µg/mL (≈ 161 µM); against Mycobacterium avium, over 100 µg/mL; in data set [3], at least 500 µg/mL; in the data set on Mycolicibacterium aurum, 62.5 µg/mL (≈ 201 µM). Moreover, the pIC50 in data set [4] was under 3.61.
For `Cc1cc(C(=O)Nc2ccc(C(=O)O)c(O)c2)cc(Cl)n1`, the minimum inhibitory concentration (MIC) is 50 µg/mL (≈ 163 µM) in data set [1]; 250 µg/mL (≈ 815 µM) in data set [2]; over 100 µg/mL in the data set on Mycobacterium kansasii; over 100 µg/mL against Mycobacterium avium; at least 500 µg/mL in data set [3]; at least 500 µg/mL against Mycolicibacterium aurum. In addition, the negative-log IC50 (pIC50) in data set [4] was under 3.00.
Regarding `Cc1cc(C(=O)Nc2cnccn2)ccn1`, the MIC in data set [1] was over 100 µg/mL; in data set [2], at least 250 µg/mL; against Mycobacterium kansasii, over 100 µg/mL; against Mycobacterium avium, over 100 µg/mL; in data set [3], at least 250 µg/mL; against Mycolicibacterium aurum it was at least 250 µg/mL. Besides, in data set [4], the pIC50 is under 3.00.
On to `O=C(O)c1ccc(NC(=O)c2cccc(Cl)n2)cc1`, for which the MIC was over 100 µg/mL in data set [1]; 62.5 µg/mL (≈ 226 µM) in data set [2]; over 100 µg/mL in the data set on Mycobacterium kansasii; over 100 µg/mL against Mycobacterium avium; at least 500 µg/mL in data set [3]; 250 µg/mL (≈ 904 µM) against Mycolicibacterium aurum. The pIC50 in data set [4] is under 3.60.
Take `Nc1cnccn1`: the MIC was over 100 µg/mL in data set [1]; at least 500 µg/mL in data set [2]; over 100 µg/mL with Mycobacterium kansasii; over 100 µg/mL against Mycobacterium avium; at least 500 µg/mL in data set [3]; at least 500 µg/mL with Mycolicibacterium aurum. For the same compound, in data set [4], the pIC50 is under 3.00.
Regarding `COc1ccnc(C(=O)Nc2cnccn2)c1`, the MIC is over 100 µg/mL in data set [1]; at least 250 µg/mL in data set [2]; 50 µg/mL (≈ 217 µM) in the data set on Mycobacterium kansasii; over 100 µg/mL against Mycobacterium avium; at least 250 µg/mL in data set [3]; at least 250 µg/mL in the data set with Mycolicibacterium aurum. In addition, the pIC50 in data set [4] was under 3.60.
Consider `O=C(Nc1cnccn1)c1ccncc1`, for which the MIC is over 100 µg/mL in data set [1]; at least 500 µg/mL in data set [2]; over 100 µg/mL in the data set with Mycobacterium kansasii; over 100 µg/mL in the data set with Mycobacterium avium; at least 500 µg/mL in data set [3]; at least 500 µg/mL in the data set on Mycolicibacterium aurum. Moreover, the pIC50 in data set [4] was under 3.00.
Consider `NNC(=O)c1ccncc1` [ISONIAZID], for which the MIC in data set [1] was 0.2 µg/mL (≈ 1.46 µM); in data set [2] it was 0.25 µg/mL (≈ 1.82 µM); with Mycobacterium kansasii it was 12.5 µg/mL (≈ 91.1 µM); with Mycobacterium avium it was 12.5 µg/mL (≈ 91.1 µM); in data set [3], 15.6 µg/mL (≈ 114 µM); in the data set on Mycolicibacterium aurum, 3.91 µg/mL (≈ 28.5 µM). Moreover, the negative-log IC50 (pIC50) in data set [4] was under 3.00.
With `Nc1ccc(C(=O)O)cc1` [AMINOBENZOIC ACID], the minimal inhibitory concentration (MIC) in data set [1] was over 100 µg/mL; in data set [2] it was 250 µg/mL (≈ 1820 µM); with Mycobacterium kansasii, over 100 µg/mL; with Mycobacterium avium, over 100 µg/mL; in data set [3] it was at least 500 µg/mL; against Mycolicibacterium aurum, 250 µg/mL (≈ 1820 µM). For the same compound, the pIC50 in data set [4] was under 3.00.
As to `CO[C@H]1/C=C/O[C@@]2(C)Oc3c(C)c(O)c4c(O)c(c(/C=N/N5CCN(C)CC5)c(O)c4c3C2=O)NC(=O)/C(C)=C\C=C\[C@H](C)[C@H](O)[C@@H](C)[C@@H](O)[C@@H](C)[C@H](OC(C)=O)[C@@H]1C` [RIFAMPIN], the results for the MIC (in data set [2]; in data set [3]; with Mycolicibacterium aurum) were 0.003 µg/mL (≈ 0.00365 µM), 12.5 µg/mL (≈ 15.2 µM) and 0.198 µg/mL (≈ 0.241 µM), respectively. Also, in data set [4], the pIC50 was under 3.30.
